Measured values as given in ChEMBL document CHEMBL4513216, “Probing the Open Global Health Chemical Diversity Library for Multistage-Active Starting Points for Next-Generation Antimalarials” (ACS Infect Dis, 2020).

Test: Toxicity liver stage against HepG2, at 10uM
Type: cell-based
Set-up: test concentration 10 uM, cell line HepG2-A16-CD81EGFP
Details: human, HepG2-A16-CD81EGFP cells; read-out: INHIBITION
Method in brief: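 Uninfected HepG2-A16-CD81EGFP cells, 3 × 10^3 per well, 1536-well, plated on prespotted compound at 10 μM final, parasite-free screening media added to match infected plates; puromycin 10 μM positive, DMSO 0.5% negative; run in parallel with 48 h PbLuc assay at 37 °C, 5% CO2; viability by CellTiter-Glo luminescence, normalized to controls.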

SMILES | cytotoxicity at 10 µM [%]
COC(=O)c1cccc2nc([C@H]3CCN(CC(C)C)C3)oc12 | -2.13
CCS(=O)(=O)c1ccc2oc([C@H]3CCN(CC4CCCCC4)C3)nc2c1 | 41
COc1cc(OC)c2c(=O)oc(CC(O)CC(C)=O)cc2c1 (stereo not drawn) | 5.73
Cc1ccc(C(=O)N2CCC3(CCC(C(=O)NCC4CC4)O3)CC2)o1 (stereo not drawn) | 6.85
Cc1cccc(S(=O)(=O)N2CCCC3(CCCN3S(C)(=O)=O)C2)c1 (stereo not drawn) | 7.28
Cc1csc([C@H]2C[C@@H]3CCN(Cc4cnn(C)c4)C[C@H]3O2)n1 | -3.9
Cn1cc(CN2CCC3(CCCN(C(=O)c4cscn4)C3)C2)cn1 (stereo not drawn) | 1.71
COCCN1C(=O)CCC12CCCN(c1ncc(F)cn1)CC2 (stereo not drawn) | -8.92
O=C1CC(c2ccc(C(=O)O)cc2)c2ncn(-c3cccc(Cl)c3)c2N1 (stereo not drawn) | -2.17
CCOC(=O)CCNC(=O)N1CCN(c2nc3ccccc3n2C)CC1 | 4.88
O=C(NCc1ccccn1)c1nnn(-c2ccc(Br)cc2)n1 | 1.47
O=C(Cc1ccsc1)N1CCn2cc(CN3CCCC3)nc2C1 | -14.2
NC(=O)c1nc(-c2ccc(Cl)cc2Cl)oc1N | 2.66
O=C(Cn1cc(I)cn1)N1CCc2ccccc2C1 | 11.2
CSc1nsc(NC(=O)c2cc(C3CC3)nn2C)n1 | 6.86
COCCN1CCC(c2cncc(N(C)C)n2)CC1 | -25.5
COc1ccnc(N(C)Cc2csc(C)n2)n1 | -2.62
CC(C(=O)N(C)Cc1ccco1)n1cncn1 (stereo not drawn) | 4.4
O=C(CN1CCS(=O)(=O)CC1)Nc1ccc(N2CCCC2)nc1 | 10.3
CC(C)c1nnc2n1CCN(Cc1cccc3c1OCCO3)C2 | -1.26
O=C(NCCOc1cccc(Cl)c1Cl)N1CCC2(CC1)OCCO2 | -3.36
CC(C)c1nnc(CN2CC(n3cccn3)Cc3ccccc32)o1 (stereo not drawn) | -146
Cc1cnn(CCNc2cnc3ccccc3n2)c1 | 11.4

SMILES | cytotoxicity at 10 µM [%]
O=C(Nc1cnn(-c2ccccc2Cl)c1)NC1CCC(O)CC1 (stereo not drawn) | -2.49
CC(O)CN1CCN(Cc2coc(-c3ccccc3Cl)n2)CC1 (stereo not drawn) | -4.73
Cc1nc(C)c(C(=O)N2CCc3c(Cl)cccc32)o1 | -1.55
CSc1ccc(NCC(=O)NCC2CC2)cc1F | 0.936
CN(Cc1cc(Br)cn1C)C(=O)c1cscn1 | -0.37
O=C(NS(=O)(=O)Cc1cc(-c2ccccc2)no1)C1CCOCC1 | -2.85
Cc1ccc(-c2cc(C(=O)NCCN3CCOCC3)n[nH]2)s1 | -6.45
Cc1ccnc(C(NC(=O)c2ncoc2C)C2CC2)n1 (stereo not drawn) | 12.7
Cc1ccc(C(=O)NCCNC(=O)c2cncnc2C)cc1F | 3.91
COc1ccc(C(=O)NCCNC(=O)c2cncnc2C)cc1 | 7.98
O=C(NCCNc1ncccn1)NCc1cccc(OC(F)F)c1 | -2.64
Cn1nc(CC(C)(C)C)cc1NC(=O)c1ccc(CNC(N)=O)cc1 | -1.78
Cc1ccsc1CN(C)C(=O)c1ccc(N2CCOCC2)c(F)c1 | 11.1
c1cnn(CC2CN(Cc3csc(-c4ccsc4)n3)CCO2)c1 (stereo not drawn) | 3.23
Cc1ccc(-c2ccsc2C(=O)NC2CCS(=O)(=O)C2)cc1 (stereo not drawn) | 1.07
CC(Cn1cccn1)NC(=O)Nc1cccnc1 (stereo not drawn) | -2.9
COc1ccc(NC(=O)NC(C)Cn2cccn2)cn1 (stereo not drawn) | -5.72
CC(C)CC(CCO)CNC(=O)N1CC(C)(C)C1(C)C (stereo not drawn) | -2.48
CC(C)Cn1cnnc1C1CCCN1C(=O)c1cc2ccccn2c1 (stereo not drawn) | -0.384
Cc1cnn(C2CCCN(C(=O)c3c(C)oc4nc[nH]c(=O)c34)C2)c1 (stereo not drawn) | -6.62
CCS(=O)(=O)N(C)C1CCN(Cn2ccc(-c3ccc(F)cc3)n2)CC1 | 1.95
Cn1ccc(CNC(=O)N2CCCC3(C2)OCCO3)c1 | 7.6
O=C1CCCc2[nH]c(=O)c(C(=O)N(CC3CCCCC3)C3CC3)cc21 | -2.56

SMILES | cytotoxicity at 10 µM [%]
Cc1cc(C)n(C2CN(Cc3ccccn3)C2)n1 | -3.67
CN(Cc1cnccn1)C(=O)Nc1cc(F)cc(N2CCCC2)c1 | 1.8
CN1CCc2c(NC(=O)NCc3ccccc3Cl)cccc21 | 3.65
CN1CCCN(C(=O)c2ccn3ccnc3c2)CC1 | -2.38
COCCNC(=O)N1CCN(C(=O)Cc2ccccc2F)CC1 | -8.85
CC(C)c1nnc2n1CCN(Cc1nc3c(F)cccc3[nH]1)C2 | -9.14
Cc1ncsc1C(=O)OCCN1CCCCCC1=O | -4.27
COc1ccnc(N2CCN(C(=O)c3cnn(C)c3C3CC3)CC2)n1 | -2.88
Cc1ccc(C(=O)NCC2(O)CCOCC2)cc1Br | -1.3
COC(=O)c1sccc1NC(=O)C1CCCN1C(=O)c1ccco1 (stereo not drawn) | 20.3
O=C(NCCCn1cccn1)C1(c2ccc(Br)cc2)CC1 | -0.0323
N#Cc1ccc(CNCC(C(=O)N2CCOCC2)c2ccccc2)cc1 (stereo not drawn) | -11.9
Cc1csc2c(=O)n(CCN3CCNCC3)cnc12 | -3.5
COc1cc(F)ccc1C(C(=O)O)N(C)Cc1ccon1 (stereo not drawn) | -5.31
O=C(NCC1COCCO1)c1csc(Cc2ccccc2)n1 (stereo not drawn) | -0.857
CCOc1ccccc1-n1c(CNC)n[nH]c1=O | -2.98
CC(C)n1cnnc1CN1CCC2(CCCN(C3CCCCC3)C2=O)C1 (stereo not drawn) | -123
CCc1cc(NCCS(=O)(=O)N(C)C)nc(N2CCOCC2)n1 | 1.44
CCn1c(N)nc2cc(C(=O)N3CCCN(C)CC3)cnc21 | -2.43
O=c1n(Cc2ncccn2)nc(C2CCNCC2)n1-c1ccccc1 | -9.62
CCC(CO)N(Cc1ccsc1)Cc1cccc(O)c1 (stereo not drawn) | 0.616
Cc1cc(CC(=O)N2CCN(C)[C@@H]3CS(=O)(=O)C[C@@H]32)ccc1F | -3.89
COc1cc(C)ccc1OCCN1CC[C@@]2(O)CCNC[C@H]2C1 | -157

SMILES | cytotoxicity at 10 µM [%]
CCn1nc(C)c(CN(CCOC)C(=O)c2ccc(=O)[nH]n2)c1C | -2.27
CC(C)C1CN(c2ncccc2Cl)CCC(=O)N1Cc1ccc(F)cc1 (stereo not drawn) | 2.41
Cc1ccc(CN2CCN(C(=O)C3CCC3)[C@@H]3CS(=O)(=O)C[C@@H]32)cc1C | 2.09
CCn1ccnc1CNc1nccc(-c2cn(C)nc2C)n1 | -4.6
NC(=O)c1cccc(CC2CCN(C(=O)Cn3cnnn3)C2)c1 (stereo not drawn) | 0.557
CC(C)CN1CC(C(=O)N(C)CCc2cn[nH]c2)CC1=O (stereo not drawn) | -4.1
CN1CCCC(c2nc3c([nH]2)CC(C)(C)CNC3=O)C1 (stereo not drawn) | 9.01
Cc1csc(S(=O)(=O)N2CCN(C)C3(CCC(=O)N(C)CC3)C2)c1 (stereo not drawn) | 1.67
Cc1ncc(CC(=O)N2CCCC(COc3ccccc3F)C2)c(=O)[nH]1 (stereo not drawn) | -151
CN(CCc1ccccn1)C(=O)c1cn(CCN2CCNCC2)nn1 | -8.48
CCCn1ncc(C(=O)NCCc2[nH]nc3c2CCCC3)c1C | -6.63
CCc1cnc(NCCSc2cnn[nH]2)nc1 | -10.4
Cc1cnc(C(=O)N2CCCC(Cn3cc(C4CC4)nn3)C2)cn1 (stereo not drawn) | -1.15
Cc1nc(CN2CCCN(c3nccs3)CC2)no1 | -3.62
CC(C)OCCCNC(=O)CS(=O)(=O)Cc1cccc(Cl)c1 | 5.44
O=C(CC1CCCCC1)NC1CCCCNC1=O (stereo not drawn) | 6.82
c1ccc(OCCCN2CCOC(CNc3cccnn3)C2)cc1 (stereo not drawn) | -0.906
NC(=O)C1CN(C(=O)Nc2ccccc2Oc2ccccc2Cl)CCO1 (stereo not drawn) | -10.5
CCCNC(=O)C1CCCN(Cc2csc(C(C)(C)C)n2)C1 (stereo not drawn) | -3.14
CCn1cc(NC(=O)NCC(C)N(C)C2CC2)cn1 (stereo not drawn) | -3.54
CCN1CCOC(CNCc2cccc(OCc3ccccn3)c2)C1 (stereo not drawn) | -13.4
Cc1ncc2c(n1)CCN(CCCc1nc3ccccc3o1)C2 | -18.7
CCn1nc2c(cc1=O)CN(Cc1coc(-c3ccccc3)n1)CC2 | -10.9

SMILES | cytotoxicity at 10 µM [%]
CCc1nc(CN2CCc3c(ncn3C3CC3)C2)cs1 | -1.59
CC(C1CC1)N(C)C(=O)c1ccc(-n2ncc(C#N)c2N)cc1 (stereo not drawn) | 3.51
Cc1cnn(CC2CCCN2C(=O)c2cccc(F)c2F)c1 (stereo not drawn) | -1.3
CCCc1nc(C)c(C(=O)NCCN2CCOCC2)s1 | -7.75
O=C(c1cn(-c2ccccc2)nn1)N1CCCC(n2cccn2)C1 (stereo not drawn) | -7.85
Cc1nn(C)c(Cl)c1C1CCCN1C(=O)c1ccnc(N(C)C)c1 (stereo not drawn) | -6.73
Cc1nnc(N2CCC(NS(C)(=O)=O)CC2)c(C#N)c1C | -5.13
CC(c1nc(C2CC2)no1)N1CCN(Cc2cccnc2)CC1 (stereo not drawn) | -6.18
CN(C)CC1CN(Cc2cccc(C#N)c2)Cc2nccn2C1 (stereo not drawn) | -124
Cc1ccc2c(n1)N(CC1CC1)CCN(S(=O)(=O)C1CC1)C2 | 12.4
CN(C)C(=O)N1CCC2(CC1)CN(CC1CC1)CC21CCNC1=O (stereo not drawn) | 3.67
O=C(Cc1cccnc1)N1CCCC2(CCN(C3CCOCC3)C2)C1 (stereo not drawn) | -1.45
COc1c(CNC2CCCOc3ccc(F)cc32)c(C)nn1C (stereo not drawn) | 1.51
CCN(C)c1ncnc2c1CCN(C(=O)N(C)C)CC2 | -0.0197
O=S(=O)(C1CC1)N1C[C@@H]2CN(Cc3ccoc3)CCO[C@@H]2C1 | -142
c1cn(-c2cncc(C3CCNCC3)n2)cn1 | -32.5
Cc1ccc(C(=O)N2CCc3ncnc(-c4cnn(C)c4)c3CC2)cn1 | 7.83
Cc1ccc(CN2CCC3(CC2)CC(CC(=O)NC(C)C)CO3)s1 (stereo not drawn) | -1.72
CCO[C@H]1CO[C@@]2(CCCN(Cc3scnc3C)C2)C1 | -137
CC(C)OC(=O)N1C[C@@H]2CC[C@H]1CN(C(=O)c1ccccc1)C2 | 0.608
O=C(c1ccncc1)N1C[C@H]2CC[C@@H](C1)N(S(=O)(=O)c1cccnc1)C2 | -3.51
